# The list is not random: actives were taken first. Their share in the collection is about 1.9%.
# TDP2 absorb: human TDP2 enzyme inhibitors, primary screen, biochemical, epi absorbance, recombinant enzyme; T5PNP hydrolysis, p-nitrophenol absorbance 415 nm; inhibition, % at 12.8 µM; 370,000 tested, 0.34% active;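 active = inhibition above the mean of all tested compounds plus 3 SD, set per campaign, cut at about 25% in these data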;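 also: 0% = DMSO with enzyme and 100% = buffer with substrate but no TDP2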
#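 Test system: Human TDP2 enzyme | Reagent: 5 mM T5PNP | Compound dosing: 12.8 µM single point, 1% DMSO | Incubation: Enzyme reaction with compound for 2 h at 37 °C | Technique: p-Nitrophenol epi absorbance | Read-out: % inhibition relative to enzyme-containing and enzyme-free wells | Benchmarks: High control without enzyme, low control DMSO plus TDP2 | Replicates: Singlicate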
# MBD2 DNA inh: inhibitors of MBD2 binding to methylated DNA, primary screen, biochemical, TR-FRET, DNA-binding domain, human; Methyl-CpG-binding domain protein 2 (Homo sapiens), Q9UBB5; MBD2 binding to methylated oligonucleotide; inhibition, % at 4.4 µM; 370,000 tested, 0.31% active; in the data active = inhibition above about 13%
# UHRF1 binding: UHRF1 methylated DNA binding inhibitors, primary screen, counter-screen for MBD2 inhibitor project, biochemical, TR-FRET, human UHRF1, single concentration; E3 ubiquitin-protein ligase UHRF1 (Homo sapiens), Q96T88; UHRF1 binding to methylated oligo; inhibition, % at 4.4 µM; 370,000 tested, 0.75% active; in the data active = inhibition above about 21%;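 also: UHRF1 SRA domain binding a hemimethylated CpG hairpin DNA probe; 0% = median of test compound wells and 100% = reference inhibitor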
# Target sequence (Q96T88 whole entry, looked up, the tested form may be a part): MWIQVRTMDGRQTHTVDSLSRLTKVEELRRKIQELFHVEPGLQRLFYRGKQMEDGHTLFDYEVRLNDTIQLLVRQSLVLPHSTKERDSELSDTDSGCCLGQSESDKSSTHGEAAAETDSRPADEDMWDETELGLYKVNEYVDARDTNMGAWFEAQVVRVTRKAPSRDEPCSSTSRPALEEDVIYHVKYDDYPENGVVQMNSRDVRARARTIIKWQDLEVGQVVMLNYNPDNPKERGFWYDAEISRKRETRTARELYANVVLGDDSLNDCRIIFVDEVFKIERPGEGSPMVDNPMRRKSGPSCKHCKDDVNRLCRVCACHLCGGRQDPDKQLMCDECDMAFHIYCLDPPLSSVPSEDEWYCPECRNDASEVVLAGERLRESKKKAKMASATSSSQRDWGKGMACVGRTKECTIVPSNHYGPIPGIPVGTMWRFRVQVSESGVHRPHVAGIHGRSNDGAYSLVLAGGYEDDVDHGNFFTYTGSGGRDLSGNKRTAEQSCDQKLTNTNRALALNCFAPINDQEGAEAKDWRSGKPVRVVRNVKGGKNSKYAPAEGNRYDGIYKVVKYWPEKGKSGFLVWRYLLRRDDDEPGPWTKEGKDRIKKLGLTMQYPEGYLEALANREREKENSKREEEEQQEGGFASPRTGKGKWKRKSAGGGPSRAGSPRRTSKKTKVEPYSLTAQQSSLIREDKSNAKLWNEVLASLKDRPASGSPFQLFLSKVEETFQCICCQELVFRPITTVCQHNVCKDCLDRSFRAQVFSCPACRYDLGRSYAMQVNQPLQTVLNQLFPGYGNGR
# LEDGF integ inh: blockers of LEDGF/p75-dependent integrase strand transfer – biochemical, TR-FRET, high throughput, primary screen. TR-FRET IN-LEDGF/p75 DNA integration, Eu/Cy5. inhibition, % at 3.7 µM. 370,000 tested, 0.64% active. AID 743269, 2014;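 active = inhibition above the screen-wide mean plus 3 SD, cut at about 13% in these data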;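 also: signal is the Cy5 over europium emission ratio at 671 and 618 nm; 0% = plate median of compound wells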
# NSD2 HMT inh: NSD2 histone methyltransferase inhibitors, primary screen, biochemical, AlphaScreen, single concentration, set 2 | Histone-lysine N-methyltransferase NSD2 (Homo sapiens), O96028 | NSD2 peptide methylation, 120 min | inhibition, % at 12.5 µM | 310,000 tested, 0.54% active | AID 743445, 2014; in the data active = inhibition above about 50%
# CASP6 VEID inh: human caspase-6 inhibitors, primary screen, biochemical, VEID-R110 fluorescence, single point, set 2; P55212; purified caspase-6, Z-VEID-R110 cleavage fluorescence; inhibition, % at 12.5 µM; 350,000 tested, 0.53% active;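 active = mean inhibition across replicates at least about 35%, with every replicate also reaching that limit, limit read from the data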;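 also: 0% = median of neutral control wells and 100% = no fluorescence left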
# TDP2 inh conf: human TDP2 enzyme inhibitors, retest, confirmation, biochemical, epi absorbance, recombinant enzyme. shares compounds with TDP2 absorb. absorbance read-out. inhibition, % at 12.8 µM. 1,100 tested, 22% active; in the data active = inhibition above about 25%;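 also: 0% = vehicle with enzyme and 100% = no enzyme buffer only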
# IN multimer up: HIV-1 IN multimer formation enhancers, counter-screen for LEDGF/p75 integration inhibitor project, biochemical, TR-FRET | shares compounds with LEDGF integ inh | TR-FRET HIV-1 integrase multimerization | activation, % at 7.7 µM | 2,000 tested, 17% active | AID 1053131, 2014; in the data active = activation above about 8.9%
# TR-FRET interf: TR-FRET optical interference artefacts, confirmation, artefact control for LEDGF/p75-dependent integration inhibitor project, biochemical, HIV-1 IN multimerization | inhibition, % at 7.7 µM | TR-FRET optical interference counterscreen | 2,000 tested, under 10 active | shares compounds with LEDGF integ inh | AID 1053135, 2014;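 active = inhibition above the mean over all tested compounds plus 3 SD, which no compound reached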;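 also: 0% = integrase with antibodies and DMSO and 100% = antibodies without integrase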
# IN-LEDGF confirm: inhibitors of HIV-1 IN-LEDGF/p75 DNA integration, confirmation, biochemical, TR-FRET. 2,000 tested, 36% active. TR-FRET LEDGF/p75-dependent HIV-1 integration. shares compounds with LEDGF integ inh. inhibition, % at 3.7 µM. AID 1053136, 2014; in the data active = inhibition above about 14%
# Numbers without * were called inactive; nt = no result shown.
SMILES,TDP2 absorb,MBD2 DNA inh,UHRF1 binding,LEDGF integ inh,NSD2 HMT inh,CASP6 VEID inh,TDP2 inh conf,others
O=C(CCc1n[nH]c(=O)[nH]c1=O)N/N=C/c1ccco1,12.8,4.5,8.4,15.2*,2.9,nt,nt,IN multimer up=-0.8;TR-FRET interf=3.9;IN-LEDGF confirm=5.4
Cc1ccc(/C=N/Nc2nncn2N)cc1,78.5*,-1.9,10.8,65.3*,-0.9,3.9,1.8,IN multimer up=-3.2;TR-FRET interf=11.4;IN-LEDGF confirm=3.8
Oc1ccc(/C=N/Nc2ccc(Cl)nn2)c(O)c1O,10.8,6.3,21.4*,69.7*,nt,47.7*,nt,IN multimer up=31.4*;TR-FRET interf=-111.2;IN-LEDGF confirm=62.1*
Cc1cccc(NC(=O)CSCC(=O)Nc2cc(Cl)ccc2N2CCN(C)CC2)c1,11.8,2.5,-0.5,-1.3,2.5,1.1,nt,
Cc1ccccc1NC1=C/C(=N\S(=O)(=O)c2ccc(C(=O)O)cc2)c2ccccc2C1=O,80.9*,-9.2,-1.4,40.1*,139.2*,99.0*,75.0*,IN multimer up=0.2;TR-FRET interf=-0.9;IN-LEDGF confirm=74.1*
COc1cc(OC)c(OC)cc1CN1CCN(Cc2ccc(SC)cc2)CC1,24.9*,1.4,-2.1,2.8,8.0,-1.2,-0.6,
COCCn1c(N)c(S(=O)(=O)c2cccs2)c2nc3ccccc3nc21,57.5*,-4.8,12.0,13.9*,-2.8,3.3,-6.5,IN multimer up=0.5;TR-FRET interf=-2.5;IN-LEDGF confirm=-4.1
Oc1ccc(Nc2ccccc2F)c2cccnc12,35.7*,-15.7,-3.2,34.2*,nt,nt,-15.5,IN multimer up=1.6;TR-FRET interf=-8.2;IN-LEDGF confirm=1.2
CC(=O)c1ccc(NC(=S)Nc2ccc(N3CCOCC3)cc2)cc1,27.9*,-3.5,2.1,15.0*,5.0,4.6,8.0,IN multimer up=-0.3;TR-FRET interf=1.4;IN-LEDGF confirm=1.6
C[C@@H]1CN([C@H](C)CO)C(=O)c2cc(NS(=O)(=O)c3cn(C)cn3)ccc2O[C@@H](C)CCCCO[C@H]1CN(C)S(=O)(=O)c1cn(C)cn1,nt,nt,nt,nt,nt,0.3,nt,
CC(=O)c1cc2c(cc1NC(=O)CN1CCOCC1)OCO2,3.8,4.5,9.1,-1.3,-4.4,nt,nt,
O=C(C1CCN(S(=O)(=O)N2CCC3(CC2)OCCO3)CC1)N1CCc2ccccc2C1,1.0,-1.6,5.0,-2.4,nt,-0.8,nt,
CN(C)c1ccc2nc3ccc(=O)cc-3sc2c1,30.9*,12.4,54.9*,73.2*,13.4,3.9,12.6,IN multimer up=85.3*;TR-FRET interf=-302.8;IN-LEDGF confirm=81.7*
C[C@@H]1CCCCO[C@@H](CN(C)C(=O)C2CCCCC2)[C@@H](C)CN([C@@H](C)CO)C(=O)c2cc(NC(=O)Nc3cccc4ccccc34)ccc2O1,nt,nt,nt,nt,nt,-0.4,nt,
C[C@@H]1CN([C@@H](C)CO)C(=O)c2c(c3ccccc3n2C)-c2ccccc2CO[C@H]1CN(C)Cc1cccc(F)c1,nt,nt,nt,nt,nt,0.1,nt,
Nc1ccccc1SCC(=O)Nc1ccc(N2CCOCC2)cc1,28.4*,-4.4,-5.5,17.9*,-1.0,nt,7.0,IN multimer up=1.9;TR-FRET interf=-9.7;IN-LEDGF confirm=1.1
COc1cc(N)c2ncccc2c1SC,44.7*,-14.9,-1.5,16.3*,7.7,5.1,3.0,IN multimer up=3.5;TR-FRET interf=-17.4;IN-LEDGF confirm=14.3*
CO[C@H]1CN(C)C(=O)c2cc(NS(C)(=O)=O)ccc2OC[C@@H](C)N(Cc2nccs2)C[C@@H]1C,nt,nt,nt,nt,nt,-0.3,nt,
COc1cccc(C(=O)Nc2ccc3c(c2)C(=O)N(C)C[C@@H](OC)[C@@H](C)CN(CC2CC2)[C@@H](C)CO3)c1,nt,nt,nt,nt,nt,-1.3,nt,
CCC(=O)Nc1ccc2c(c1)C(=O)N(C)C[C@@H](OC)[C@@H](C)CN[C@@H](C)CO2,nt,nt,nt,nt,nt,-6.2,nt,
COc1ccccc1CNc1ccc2c(c1)OC[C@H](CC(C)C)NS2(=O)=O,-0.7,2.8,-3.6,20.3*,nt,-2.7,nt,IN multimer up=2.8;TR-FRET interf=-10.1;IN-LEDGF confirm=-4.4
CN(C)CC(=O)N[C@@H]1C=C[C@H](CC(=O)O)O[C@H]1CO,nt,nt,nt,nt,nt,1.6,nt,
O=C(NNC(=O)c1ccc(Cl)cc1Cl)c1csc(-c2cccnc2)n1,12.7,-1.9,0.0,1.0,-3.4,6.8,nt,
CN1CCCCN2[C@@H](CO)[C@@H](c3ccc(C#CC4(O)CCCC4)cc3)[C@@H]2C1,nt,nt,nt,nt,nt,1.7,nt,
Nn1cnnc1N/N=C/c1ccc(F)cc1,64.0*,4.6,5.5,64.7*,-3.2,1.3,-5.2,IN multimer up=-0.6;TR-FRET interf=2.1;IN-LEDGF confirm=-6.4
SMILES,TDP2 absorb,MBD2 DNA inh,UHRF1 binding,LEDGF integ inh,NSD2 HMT inh,CASP6 VEID inh,TDP2 inh conf,others
CC1CCN(C2=C(NS(=O)(=O)c3ccc(Cl)cc3)C(=O)c3ccccc3C2=O)CC1,-0.8,-3.2,0.3,3.3,14.3,6.9,nt,
CC(C)C[C@H]1COc2cc(Br)ccc2S(=O)(=O)N1,9.6,1.1,-2.3,-3.2,nt,-0.6,nt,
CO[C@@H](CN(C)C(=O)c1ccccc1F)[C@H](C)CN([C@@H](C)CO)S(=O)(=O)c1ccccc1,nt,nt,nt,nt,nt,1.4,nt,
CCc1csc(N2[C@H](C#N)[C@@H](c3ccc(-c4ccc(F)cc4)cc3)[C@H]2CO)n1,nt,nt,nt,nt,nt,0.6,nt,
O=c1cc(-c2ccccc2)[nH][nH]1,58.8*,-5.4,-0.8,23.3*,0.0,4.6,4.3,IN multimer up=-2.2;TR-FRET interf=8.0;IN-LEDGF confirm=3.2
C[n+]1c(-c2ccccc2)cc2c(=Cc3ccc([N+](=O)[O-])cc3)c3ccccc3n21,37.0*,-10.3,4.5,24.7*,-0.6,82.7*,46.2*,IN multimer up=7.0;TR-FRET interf=-25.3;IN-LEDGF confirm=48.5*
CCN(C(C)=O)c1cnc(C=NNC(N)=S)c2ccccc12,-0.7,-5.1,-5.7,1.3,7.6,33.3,nt,
CCc1nc2ccc(C(=O)NCCc3ccco3)cc2nc1CC,nt,nt,nt,nt,5.3,nt,nt,
O=C(NCC[C@H]1CC[C@H](NC(=O)C2CCCCC2)[C@H](CO)O1)c1cnccn1,nt,nt,nt,nt,nt,-1.6,nt,
O=[N+]([O-])c1ccc(NC(=S)N2CCOCC2)cc1,-12.0,-7.4,5.6,-0.1,1.3,-1.1,nt,
